Screens: PubChem BioAssay, The Scripps Research Institute Molecular Screening Center
HEK293 NFkB inh = lowers PMA/ionomycin-induced NF-kB signal in HEK293 cells; HEK-293 NF-kB luciferase reporter, luminescence; inhibition, % at 3 µM; 62,000 tested, 0.21% active;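 active = inhibition above the mean of all tested compounds plus 3 SD, cut at about 40% in these data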
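Material: HEK-293 cells with stable firefly luciferase reporter driven by four HIV NF-kB elements / Also added: PMA plus ionomycin mix as NF-kB-activating stimulus / Compound dosing: 3 µM once, 0.30% DMSO / Times: 1 h pretreatment, 16 h stimulation, 37 °C / Signal: luminescence / Evaluation: per-plate % inhibition versus controls / Benchmarks: DMSO and 10 µM reference inhibitor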
5-HT1A blocker = antagonists of human 5-HT1a serotonin receptor; inhibition, % at 10 µM; CHO 5-HT1a Ga15 NFAT-bla reporter, antagonist mode; 62,000 tested, 0.68% active;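 active = inhibition above the mean of all tested compounds plus 3 SD, cut at about 43% in these data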;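 also: receptor stimulated by 5-CT agonist at 100 nM near EC80; beta-lactamase reporter measured by ratiometric fluorescence of a cleavable substrate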
HTR1A agonist = 5-HT1a (human) receptor agonism | P08908 | CHO 5-HT1a Ga15 NFAT-bla reporter, FRET ratio; 0% basal, 100% maximal reference agonist | activation, % at 10 µM | 65,000 tested, 0.56% active;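 active = activation above the screen-wide mean activation plus 3 SD, cut at about 19% in these data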
5HT1E antag = antagonists of human 5-HT1E serotonin receptor | P28566 | CHO 5-HT1E Ga15 NFAT-bla reporter, FRET, antagonist | inhibition, % at 6 µM | 65,000 tested, 0.99% active | AID 571;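 active = inhibition above a set limit, the mean inhibition across every tested compound plus 3 SD, cut at about 29% in these data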;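 also: signal is the 460 over 535 nm emission ratio of beta-lactamase substrate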
Target sequence (P28566 whole entry, looked up): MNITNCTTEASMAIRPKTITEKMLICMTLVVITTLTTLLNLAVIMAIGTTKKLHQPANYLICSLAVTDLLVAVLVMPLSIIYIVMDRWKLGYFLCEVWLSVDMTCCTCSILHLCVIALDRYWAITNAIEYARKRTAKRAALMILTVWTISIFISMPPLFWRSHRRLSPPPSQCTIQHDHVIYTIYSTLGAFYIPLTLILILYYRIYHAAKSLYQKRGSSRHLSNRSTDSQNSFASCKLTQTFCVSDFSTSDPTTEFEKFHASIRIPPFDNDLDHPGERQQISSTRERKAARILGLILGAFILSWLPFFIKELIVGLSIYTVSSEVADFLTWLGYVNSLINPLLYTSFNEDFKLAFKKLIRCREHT
5HT1E ag = activates the human 5-HT1E serotonin receptor. P28566. CHO 5-HT1E Ga15 NFAT-bla reporter, FRET; 0% DMSO wells, 100% control agonist wells. activation, % at 6 µM. 65,000 tested, 0.69% active. AID 574;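 active = activation above a set limit, the screen-wide mean activation plus 3 SD, cut at about 8.5% in these data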
Jurkat viability = cytotoxicity toward Jurkat cells; 56,000 tested, 1.2% active; inhibition, % at 4 µM; Jurkat E6.1 viability, ATP luminescence, 48 h;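 active = inhibition above the mean inhibition of all tested compounds plus 3 SD, cut at about 28% in these data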
Numbers stand for hits; 0 = inactive; - = no result shown. Sampled rows, rich in hits. Any-hit rate of the full collection: about 3.3%.

SMILES	HEK293 NFkB inh	5-HT1A blocker	HTR1A agonist	5HT1E antag	5HT1E ag	Jurkat viability
Cc1ccc(S(=O)(=O)N2c3ccc(S(N)(=O)=O)cc3CC2C)cc1 (stereo not drawn)	0	0	85.8	0	0	0
Cc1cc(C(=O)NCc2cccnc2)cs1	0	0	31	0	0	0
CC(=O)N1CCN(CCN=CC2=C(O)CC(c3cccs3)CC2=O)CC1 (stereo not drawn)	0	0	0	0	0	0
COc1cc(C(=O)OCC(=O)c2cc(C)n(C)c2C)cc(OC)c1OC	0	0	0	0	0	42.0
O=c1c2cc3ccccc3n2cnn1Cc1ccccc1F	0	0	0	0	0	50
CC(C)(C)NC(=O)Cn1c(SCC(=O)NC2CCCCC2)nc2ccccc21	0	0	0	0	0	0
Cc1cc(NC(=O)CCS(=O)(=O)c2nc(-c3ccccc3)cc(C(F)(F)F)n2)no1	0	61.0	0	40.0	0	32.7
COC(=O)c1cc(OC)c(OC)cc1NC(=O)c1cc(C)on1	0	0	0	0	0	0
O=C(CCc1ccccc1)Nc1ccc(Cl)cn1	0	0	0	0	0	77.8
CCOC(=O)c1c(-c2ccc(C)o2)csc1N	0	0	0	0	0	0
CCOC(=O)c1cc2c(=O)n(C)c3ccccc3c2s1	0	0	0	0	0	0
CCCn1nnc(NC(=O)COc2ccc(C3CCCCC3)cc2)n1	0	0	0	0	0	0
Cc1cc(N2CCC(C(=O)NCC3CC3)CC2)nc(-c2ccccc2)n1	0	0	0	0	0	0
Cn1c(=O)c2c(nc(CN3CCN(c4ccccc4)CC3)n2CCCc2ccccc2)n(C)c1=O	0	0	0	0	0	0
CCC1CCCCN1C(=O)CSc1nnc(-c2cccs2)o1 (stereo not drawn)	0	0	28.4	0	0	0
COc1ccc(O)c(-c2cc(-c3cccs3)[nH]n2)c1	0	51.0	0	0	0	0
O=C(CCn1c(=O)oc2ccccc21)N1CCCCCC1	0	0	0	0	0	0
COc1ccc(-c2cc(C(F)(F)F)nc(N3CCCCC3)n2)cc1OC	0	0	0	0	0	-
Cc1ccc(C)c(N2CCN(Cc3nnnn3C3CCCCC3)CC2)c1	0	0	0	0	42	0
Cn1cccc1Cc1nnc(SCC(=O)N2CCOCC2)n1CCc1ccccc1	0	0	472.8	0	0	0
OCCCc1nc2n(n1)C(c1ccccc1Cl)C=C(c1cccs1)N2 (stereo not drawn)	0	43.6	0	49.6	0	0
Cc1ccccc1OCCN1C(=O)NC2(CCc3ccccc32)C1=O (stereo not drawn)	0	0	0	0	0	0
C=CCn1c(=O)c(C#N)cc2c(=O)n3ccccc3nc21	0	0	42.8	0	16.1	0
Cc1cc(C)c(N2CCN(S(=O)(=O)N3CCCCCC3)CC2)c(C)c1	0	0	0	0	0	0
Brc1c(OCCOCCn2cncn2)ccc2ccccc12	0	0	0	0	0	0
SMILES	HEK293 NFkB inh	5-HT1A blocker	HTR1A agonist	5HT1E antag	5HT1E ag	Jurkat viability
COc1ccc(NC(C)=O)cc1NC(=O)CSc1nnc(-c2ccc(F)cc2)n1N	0	0	0	0	0	0
CCn1c(=O)cc(SCC(=O)NCCCN2CCN(c3ccc(F)cc3)CC2)c2ccccc21	0	46.6	0	0	0	-
COc1ccc(CNc2nc(-c3cccnc3)nn2C(=O)c2cccs2)cc1	0	0	0	31	0	0
CC(C)Oc1ccccc1C1CC(=O)Nc2cc3c(cc21)OCO3 (stereo not drawn)	0	54	0	61	0	97
Cn1nnc(-c2ccc(OCc3ccccc3F)cc2)n1	0	0	0	0	13	0
CC(=O)Nc1ccc(S(=O)(=O)N2CCSC2c2ccccc2Cl)cc1 (stereo not drawn)	0	0	0	35.2	0	0
O=C(O)CCCC(=O)Nc1nc(-c2ccc(F)cc2)cs1	0	0	0	0	0	0
CC(C)OCCCNC(=O)c1cc2c(=O)n(C)c3ccccc3c2n1C	0	0	0	0	0	0
CCCCn1c(CN2CCN(c3ccccc3)CC2)nc2c1c(=O)n(C)c(=O)n2C	0	0	0	0	0	38
Cc1ccc(C(=O)Nc2ccc(Cl)cn2)cc1	0	0	0	0	0	76.5
COCCn1c(COc2cccc(OC)c2)nnc1SCC(=O)N1CCOCC1	0	0	0	0	18.8	0
Cc1ccccc1C(=O)Nc1ccc(Cl)cn1	0	0	0	0	0	0
O=C(O)CCC(=O)Nc1nnc(C(F)(F)F)s1	0	0	0	0	0	0
c1ccc(Cn2nnc3c(Nc4ccc5c(c4)OCO5)nc(C4CC4)nc32)cc1	0	0	22	0	0	0
CCN(c1ccccc1)S(=O)(=O)c1ccc(Oc2ccc(-n3ccnc3)cc2)nc1	98.3	0	0	0	0	0
N=c1c2c(-c3ccccc3)c(-c3ccccc3)n(Cc3ccccc3)c2ncn1CCCn1ccnc1	-	-	0	0	0	-
COCCn1c(COc2ccc(Cl)cc2)nnc1SCC(N)=O	0	0	0	0	0	0
COc1ccc(N2CCN(S(=O)(=O)c3cccs3)CC2)cc1	0	0	26.2	0	0	0
CCOC(=O)c1c(-c2ccc(C)o2)csc1NC(=O)COC(=O)c1cccs1	0	49.5	0	0	0	0
Cc1cc(NC(=O)Cc2cccs2)nn1CC(=O)NCc1ccco1	0	0	0	0	16	0
O=C(Cn1cnc2ccccc2c1=O)NCc1ccco1	0	0	0	0	0	0
COc1cccc(-c2cc(C(F)(F)F)nc(N3CCCCC3)n2)c1	0	0	99	0	0	-
COc1ccc(N2CCN(CCNC(=O)C3CCN(S(=O)(=O)c4cccs4)CC3)CC2)cc1	0	0	0	0	0	0
Cc1nc(N2CCN(C)CC2)[nH]c(=O)c1Cc1cccc2ccccc12	0	0	0	0	0	0
Cc1ccc(C(c2nnnn2CC2CCCO2)N2CCN(c3cccc(C)c3C)CC2)cc1 (stereo not drawn)	0	0	0	0	0	0
SMILES	HEK293 NFkB inh	5-HT1A blocker	HTR1A agonist	5HT1E antag	5HT1E ag	Jurkat viability
COc1ccc(OC)c(NS(=O)(=O)c2cccs2)c1	0	0	0	0	0	0
O=C(O)Cn1c(SC2CCCCC2)nc2ccccc21	0	0	19	0	0	0
CCc1nnc(NC(=O)CSc2nnc(COc3ccccc3)n2-c2ccc(C)cc2)s1	0	0	0	0	0	0
COC(=O)Nc1nc(C)c(C(=O)N(C)C)s1	0	0	19.4	0	0	0
CCCOC(=O)C1[C@H]2C(=O)N(CC3CCCO3)C[C@]23C=C[C@H]1O3 (stereo partly drawn)	0	0	0	0	0	0
CCOC(=O)C1CCN(C(=O)COc2ccc(S(=O)(=O)NC(C)C)cc2Cl)CC1	0	0	48.2	0	0	0
CC(=O)Nc1ccc(S(=O)(=O)N2CCSC2c2ccccc2)cc1 (stereo not drawn)	0	0	0	0	0	0
